Experiments:
[1] = system: Mus musculus; experiment: Antimalarial efficacy against Plasmodium berghei in mice (Mus musculus) when administered subcutaneously each day for 4 days to five mice (Mus musculus) per dose regimen; type: functional; conditions: sc, 96 h
Outline: (§1)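 P. berghei-infected mice; four doses (1, 3, 10 and 30 mg/kg) given once daily for four days, five mice per dose regimen, by sc or iv route as per line. ED50 and ED90 derived from the dose–response, reported in mg/kg and µmol/kg.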

[2] = system: Mus musculus; experiment: Antimalarial efficacy against Plasmodium berghei in mice (Mus musculus) when administered intravenously each day for 4 days to five mice (Mus musculus) per dose regimen; type: functional; conditions: iv, 96 h; outline: as §1

Compound	ED50 [1]	ED90 [1]	ED50 [2]	ED90 [2]
CO[C@H]1O[C@@]2(c3ccc(C(=O)O)cc3)CC[C@H]3CCCC[C@]31OO2	10.5 mg/kg	19.5 mg/kg	16.5 mg/kg	48 mg/kg
CCN(CC)CCCC(C)Nc1ccnc2cc(Cl)ccc12 (stereo unspecified) [CHLOROQUINE]	1 mg/kg		5 mg/kg	
CO[C@@H]1O[C@@]2(c3ccc(C(=O)O)cc3)CC[C@H]3CCCC[C@]31OO2	22.5 mg/kg	112 mg/kg	19.5 mg/kg	55 mg/kg
CO[C@@H]1O[C@@]2(c3ccc(F)cc3)CC[C@H]3CCCC[C@]31OO2	4.7 mg/kg	8.3 mg/kg	4 mg/kg	8 mg/kg
CCO[C@H]1O[C@@H]2O[C@@]3(C)CC[C@H]4[C@H](C)CC[C@@H]([C@H]1C)[C@@]24OO3 [ARTEMOTIL]	0.9 mg/kg	1.4 mg/kg	0.46 mg/kg	
C[C@@H]1[C@H](OCc2ccc(C(=O)O)cc2)O[C@@H]2O[C@@]3(C)CC[C@@H]4[C@@H](C)CC[C@@H]1[C@]24OO3 [ARTELINIC ACID]	6.6 mg/kg	14 mg/kg	4.3 mg/kg	15.5 mg/kg
